Hits are enriched below; roughly 2.6% of the tested compounds scored in any of these assays.
FGF22 binding – binders of recombinant human FGF22 by thermal shift | Q9HCT0 | hit rate 1.5% among 340,000 | SYPRO orange fluorescence; percent of sucrose octasulfate shift, DMSO zero | AID 651658 | activity (Tm shift, normalised), % at 9.99 µM;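 active = mean Tm shift, scaled 0 neutral to 100 positive control, at about 1.3% or above, every replicate too, limit read from the data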
Target sequence (Q9HCT0 whole entry, looked up): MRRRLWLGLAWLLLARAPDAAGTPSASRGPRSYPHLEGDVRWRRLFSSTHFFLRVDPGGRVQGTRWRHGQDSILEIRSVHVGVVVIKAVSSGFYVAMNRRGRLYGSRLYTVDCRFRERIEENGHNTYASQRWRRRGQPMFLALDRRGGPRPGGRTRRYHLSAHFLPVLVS
Casp6 inh – inhibitors of human caspase-6. inhibition, % at 12.5 µM. purified caspase-6, Z-VEID-R110 cleavage fluorescence. hit rate 0.53% among 350,000;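 active = mean inhibition across replicates at least about 35%, with every replicate also reaching that limit, limit read from the data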;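 note: 0% = median of neutral control wells and 100% = no fluorescence left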
Target sequence (P55212 24-179 limits assumed): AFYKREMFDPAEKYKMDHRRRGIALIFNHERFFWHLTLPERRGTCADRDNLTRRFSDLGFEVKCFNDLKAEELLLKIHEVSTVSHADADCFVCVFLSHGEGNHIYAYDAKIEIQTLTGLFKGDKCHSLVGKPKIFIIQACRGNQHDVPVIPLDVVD
Target sequence (P55212 194-293 limits assumed): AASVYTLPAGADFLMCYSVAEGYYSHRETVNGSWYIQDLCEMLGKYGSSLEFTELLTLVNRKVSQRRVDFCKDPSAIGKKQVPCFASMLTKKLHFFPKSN
SIRT5 block – blocks human SIRT5 desuccinylation of peptide; Q9NXA8; Purified SirT5, succinyl-peptide AMC, trypsin-coupled fluorescence; inhibition, % at 15 µM; hit rate 1.1% among 330,000; in the data active = inhibition above about 15%
UCH37 DUB inh – inhibitors of human deubiquitinating enzyme UCH37; purified proteasome/UCH37, Ub-AMC cleavage fluorescence; inhibition, % (concentration not given with the values); hit rate 0.33% among 330,000; Q9Y5K5;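 active = mean inhibition over replicate wells above about 20%, limit read from the data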;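 note: 0% = compound-free wells with enzyme and 100% = wells lacking proteasome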
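Signal – fluorescence, ex 355 nm, em 460 nm · System – Proteasome-bound UCH37 · Input – 0.15 nM proteasome as dispensed · Timing – 30 min preincubation with enzyme, 25 min cleavage at room temperature · Read-out basis – percent inhibition of cleavage signal versus uninhibited and no-proteasome wells · Medium – Tris-HCl pH 7.4 with ATP-MgCl2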
NSD2 HMT inh – blocks human histone methyltransferase NSD2 | O96028 | NSD2 peptide methylation, AlphaScreen, 120 min | inhibition, % at 12.5 µM | hit rate 0.54% among 310,000 | AID 743445; in the data active = inhibition above about 50%
Numbers without * were called inactive; i = inactive; . = not tested or not shown.

SMILES	FGF22 binding	Casp6 inh	SIRT5 block	UCH37 DUB inh	NSD2 HMT inh
COc1cccc(C=NNc2nc3ccccc3[nH]2)c1OC	.	.	.	-8	.
COC(=O)c1cc(O)cc(OC)c1Oc1cc(C)cc(O)c1C(=O)O	0	43*	.	6	.
C/C(C=Nn1c(-c2ccccn2)n[nH]c1=S)=C\c1ccccc1	.	.	.	4	.
O=C(CSC1CC(=O)N(c2ccc(C(=O)O)cc2)C1=O)Nc1ccc(Cl)cc1 (configuration not stated)	.	.	18*	7	1
O=c1c2cc(-c3ccccc3)sc2nc2n1CCC2	44*	-3	-5	-7	-5
NS(=O)(=O)c1ccc(Cl)c(C(=O)Nc2ccccc2[N+](=O)[O-])c1	42	0	18*	1	-2
Cc1cc(C)n2cc(CSc3ccc(Br)cc3)nc2n1	43*	-3	3	-10	3
COc1ccccc1C#Cc1cnc2c(c1)C(=O)N([C@@H](C)CO)C[C@H](C)[C@@H](CN(C)C)O2	0	2	31*	.	.
COc1ccc(-c2ccc([C@@H]3[C@H]4CN(C(=O)c5ccc(F)cc5)CCCCN4[C@H]3CO)cc2)cc1	-1	-1	2	.	.
CC(C)NC(=O)Nc1ccc2c(c1)C(=O)N([C@H](C)CO)C[C@H](C)[C@H](CN(C)CC1CC1)OCCCC[C@@H](C)O2	0	-1	-2	.	.
COc1ccc(N2CCN(C(=O)CCNS(=O)(=O)c3ccc(C)cc3)CC2)cc1	0	36*	-6	3	3
Cc1ccc(/C=C2/N=C(c3ccccc3)NNC2=O)cc1	0	-3	-4	7	10
CN(C)C(=O)[C@H]1[C@H](CO)[C@H]2Cn3c(ccc(C4=CCCCC4)c3=O)[C@H]2N1C(=O)c1ccccc1F	0	3	-12	.	.
O=C(N/N=C/C=C\c1ccco1)c1ccccn1	0	37*	4	.	-3
O=c1cc(N2CCc3ccccc3C2)[nH]c(=O)n1-c1ccccc1Cl	0	7	3	13	.
C[C@@H]1CN([C@@H](C)CO)C(=O)c2cccc(NS(=O)(=O)c3ccc(F)cc3)c2O[C@@H]1CN(C)C(=O)NC1CCCCC1	-1	-2	-1	.	.
COc1cc(N=Nc2c(O)c3ccccc3[nH]c2=O)c(OC)cc1N=Nc1ccccc1	.	.	.	.	2
Cc1ccccc1S(=O)(=O)N1[C@@H]2CNC[C@H]1[C@@H]2c1ccc(-c2ccc(C#N)cc2)cc1	.	40*	-5	.	.
O=C(Cc1ccccn1)N[C@H]1CC[C@@H](CCn2cc(-c3cccnc3)nn2)O[C@H]1CO	0	-2	4	.	.
COCC(=O)N(C)C[C@H]1Oc2cc(C#Cc3cccnc3)ccc2S(=O)(=O)N([C@@H](C)CO)C[C@H]1C	0	0	0	.	.
Cc1ccc(SCCC(=O)NNC(=O)c2ccccc2F)cc1	43*	1	.	3	0
COCC(=O)N1C[C@H](C)[C@H](OC)CN(C)C(=O)c2cc(NC(=O)C3CCC3)ccc2OC[C@@H]1C	0	4	24*	.	.
Cc1cc(=O)[nH]c2c3ccccc3nn12	44*	-2	-7	-71	-2
Cc1nn(-c2cccc(C(=O)O)c2)c(C)c1Oc1ccccc1O	.	.	.	5	0
CC(/C=C/c1ccccc1)=NNC(=O)C1CC1(C)c1ccccc1 (configuration not stated)	.	.	.	2	.
SMILES	FGF22 binding	Casp6 inh	SIRT5 block	UCH37 DUB inh	NSD2 HMT inh
O=C(C[C@@H]1C[C@H]2c3cc(NC(=O)NC4CCCCC4)ccc3O[C@H]2[C@@H](CO)O1)NCC1CC1	0	-1	-2	.	.
CC1CCN(CCC(=O)NN=Cc2ccc([N+](=O)[O-])cc2)CC1	.	.	.	9	.
CNC[C@H]1Oc2ccc(NC(=O)Nc3ccc(C(F)(F)F)cc3)cc2CC(=O)N([C@@H](C)CO)C[C@H]1C	0	-3	0	.	.
C[C@@H]1CCCCO[C@H](CN(C)C(=O)Nc2ccc(F)cc2)[C@@H](C)CN([C@@H](C)CO)C(=O)c2cc(NC(=O)C3CCCCC3)ccc2O1	-1	0	6	.	.
C[C@@H]1CN([C@H](C)CO)S(=O)(=O)c2ccc(-c3cccc(C(=O)N(C)C)c3)cc2O[C@@H]1CN(C)Cc1ccc2c(c1)OCO2	0	2	14	.	.
Cc1cc(NCCCCO)n2c(nc3ccccc32)c1C#N	0	1	-3	i	0
C[C@H]1CN([C@@H](C)CO)C(=O)c2cc(-c3cccc(F)c3)cnc2O[C@@H]1CN(C)C	0	0	-1	.	.
O=C(NC(=S)Nc1nc(-c2ccccc2)cs1)c1cccnc1	43*	0	0	8	2
OC[C@H]1[C@H](c2ccc(C#CC3(O)CCCC3)cc2)[C@H]2CN(Cc3cncnc3)CCCCN21	0	1	21*	.	.
CCN(CC)C(=O)C(=O)c1cccn1-c1cccc(OC)c1C#N	45*	0	-1	-1	-1
O=C(Cc1ccccn1)NCC[C@@H]1CC[C@@H](NC(=O)c2ccccc2F)[C@H](CO)O1	0	35*	-1	.	.
CO[C@H]1CN(C)C(=O)c2cc(NC(=O)C3CC3)ccc2OC[C@H](C)N(C(=O)c2ccccc2)C[C@H]1C	0	70*	-6	.	.
C[C@H]1CCCCO[C@H](CN(C)S(=O)(=O)c2cccs2)[C@@H](C)CN([C@@H](C)CO)C(=O)c2cc(NS(=O)(=O)c3ccc(F)cc3)ccc2O1	0	-1	8	.	.
COc1ccc2nc(C)cc(SCC(=O)NN=Cc3c(OC)ccc4ccccc34)c2c1	.	.	.	-42	.
O=C(O)C[C@@H]1C[C@H]2c3cc(NC(=O)Nc4ccccc4F)ccc3O[C@H]2[C@@H](CO)O1	0	0	1	.	.
CCN(C(=O)CSc1nc2scc(-c3ccccc3)c2c(=O)n1N)C1CCS(=O)(=O)C1 (configuration not stated)	0	1	20*	1	1
COc1ccc(S(=O)(=O)Nc2ccc3c(c2)C(=O)N([C@H](C)CO)C[C@H](C)[C@H](CN(C)Cc2ccc4c(c2)OCO4)O3)cc1	0	3	16*	.	.
CC(C)Cc1ccc(CN2CC[C@@H](NS(=O)(=O)c3ccccc3)C2)cc1	0	3	-2.2*	.	.
CC(/C=C1\SC(=S)N(CCC(=O)Nc2cccc(C(=O)O)c2)C1=O)=C\c1ccccc1	0	70*	14	22*	20
COc1ccccc1NC(=O)C(=N\O)/C(C)=N/O	0	39*	4	.	11
COc1ccc(-c2cc(C)nc3c(-c4ccccc4)cnn23)cc1	43*	-2	-4	3	-1
COC(=O)C1=NNC(C(=O)c2ccco2)C1c1ccccc1 (configuration not stated)	0	-4	22*	0	0
CCC(=O)N1CC(=O)N2[C@H](C1)[C@H](c1ccc(C#Cc3cccc(OC)c3)cc1)[C@@H]2CO	.	-1	2	.	.
CCN(CC)C(=O)COc1ccc(/C(C)=N/NC(=O)c2ccccc2O)cc1	0	38*	2	.	2

Bioassay records as filed in PubChem BioAssay.
